In the library only some 11% were active in any assay of this set; here they are far more common.
M1 antag = antagonists of rat M1 muscarinic receptor | CHO-M1 cells, Fluo-4 calcium, ACh EC80 antagonist mode; hits give low values | hit rate 3.4% among 64,000 | AID 628, 2007 | Muscarinic acetylcholine receptor M1 (Rattus norvegicus), P08482 | B-score at 10 µM;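 active = calcium fluorescence response, raw or row-and-column corrected B-score, differing from the plate sample mean either way at a set confidence level, mostly lower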
M1 ag = M1 muscarinic receptor agonists, primary screen, CHO-M1 cells, Fluo-4 calcium, agonist mode; hit rate 3% among 64,000; Muscarinic acetylcholine receptor M1; B-score at 10 µM; Fluo-4 calcium fluorescence; hits give high values;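 active = fluorescence rise, raw or as B-score row- and column-corrected plate score, outside the 99.7% band of its plate's samples, either direction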
RORA act = activators of orphan receptor RORA, primary screen, cell-based, luminescence; Nuclear receptor ROR-alpha (Homo sapiens), P35398; hit rate 1.5% among 65,000; activation, % at 10 µM; CHO-K1 Gal4-RORA LBD luciferase reporter; percent increase over mock-subtracted basal signal;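 active = activation above the mean of all tested compounds plus 3 SD, cut at about 49% in these data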;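 also: 0% = DMSO-treated RORA cells and 100% = added signal equal to DMSO minus mock-transfected cells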
Target sequence (P35398 whole entry, looked up, the tested form may be a part): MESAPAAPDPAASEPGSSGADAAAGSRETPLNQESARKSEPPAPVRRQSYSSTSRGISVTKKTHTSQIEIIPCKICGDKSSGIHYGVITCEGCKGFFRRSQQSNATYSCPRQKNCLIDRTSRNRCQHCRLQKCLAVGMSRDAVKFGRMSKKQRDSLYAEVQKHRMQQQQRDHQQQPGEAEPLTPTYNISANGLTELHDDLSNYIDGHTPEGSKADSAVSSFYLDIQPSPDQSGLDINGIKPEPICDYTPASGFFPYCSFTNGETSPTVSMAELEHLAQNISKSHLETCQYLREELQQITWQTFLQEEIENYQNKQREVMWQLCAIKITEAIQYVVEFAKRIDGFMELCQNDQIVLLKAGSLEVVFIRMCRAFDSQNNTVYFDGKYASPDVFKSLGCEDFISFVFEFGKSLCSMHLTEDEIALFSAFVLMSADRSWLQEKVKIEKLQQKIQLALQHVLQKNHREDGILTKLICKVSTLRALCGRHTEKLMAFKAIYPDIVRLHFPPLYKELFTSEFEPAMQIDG
SF-1 act = activators of human SF-1, primary screen, cell-based, CHO-K1, Gal4-SF-1 LBD, luciferase luminescence | activation, % at 10 µM | hit rate 1.9% among 65,000 | Steroidogenic factor 1 (Homo sapiens), Q13285 | CHO-K1 Gal4-SF-1 LBD luciferase reporter; % increase over DMSO SF-1-specific signal;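 active = activation above the mean activation of all tested compounds plus 3 SD, cut at about 50% in these data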
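Test system: transient Gal4-SF-1 LBD reporter, CHO-K1; Amount: 4,000 CHO-K1 cells per well; Doses: 10 µM only; Timing: compound exposure 20 h at 37 °C; Signal: luciferase light emission; Read-out basis: percent activation relative to DMSO median and mock-transfected background; Control set: DMSO negative control and −SF1 background wells; Replicates: one test per compound.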
mHtt clearance = clearance of mutant huntingtin inclusions, primary screen, imaging, HeLa Exon1htt(103Q)mCFP, confocal imaging | AID 853, 2007 | hit rate 0.42% among 47,000 | aggregate imaging; zero = plate's median compound well | inhibition, % at 1.5 µM;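 active = inhibition of aggregate fluorescence above about 70%, also judged a hit by eye on the cell image, limit read from the data, passing the limit was not always enough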;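 also: cells exposed to compound for three days before fixation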
D1 mod = D1 CRE-luciferase signal change, two-sided – cell-based, HEK293 D1, dopamine EC30, D1 allosteric modulator project, primary screen | hit rate 5.9% among 58,000 | B-score at 10 µM | dopamine EC30 potentiation; actives deviate in either direction;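 active = luminescence count or its row- and column-corrected plate score outside the 99.7% band of the plate's sample wells, on either side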
Numbers without * were called inactive; · = no result shown.

SMILES | M1 antag | M1 ag | RORA act | SF-1 act | mHtt clearance | D1 mod
COc1ccc2c(c1OC)C(=O)OC2c1c(O)n(C2CCCCC2)c(=O)[nH]c1=O (stereo not drawn) | 1.3 | -0.88 | -15 | 1 | -21 | ·
CC(=O)Nc1ccc(OC(=O)c2ccccc2N)cc1 | 1 | 0.61 | -10 | -18 | -57 | -0.35
N=C(N)c1c(O)n(C2CCCCC2)c(=O)n(C2CCCCC2)c1=O | 0.033 | -0.63 | -12 | -4 | · | 1.9
Cc1cc(OC(=O)CCNC(=O)OC(C)(C)C)c2c3c(c(=O)oc2c1)CCC3 | -1.3 | 7.1* | -5 | 6 | -4 | -0.64
O=C(C(Cc1ccccc1)NS(=O)(=O)c1ccc(F)cc1)N1CCC2(CC1)OCCO2 (stereo not drawn) | -0.77 | 1.9 | -10 | -5 | -7 | 0.014
Nc1ccccc1C(=O)OCCOc1ccccc1 | 0.31 | 0.76 | 7 | -5 | · | -4.4*
CC1=CC(C)C(COC(N)=O)(COC(N)=O)C(C)C1 (stereo not drawn) | 0.33 | -0.74 | 4 | -18 | · | -1.4*
CSc1ccc(C(=O)C(C)(C)N2CCOCC2)cc1 | 0.37 | 0.23 | -17 | 7 | -55 | -0.55
CC/C(=C\C=C\[C@@H]1C=C[C@@H]2CCC[C@H]2[C@@H]1C(=O)c1ccc[nH]1)[C@@H]1O[C@@H]([C@@H](C)C(=O)O)CC[C@@H]1C | · | · | · | · | 10 | ·
c1ccc2c(c1)[nH]c1cnccc12 | -0.01 | -0.13 | -24 | -7 | · | 0.098
CCOP(=S)(OCC)c1ccc(N(C)C)cc1 | -0.38 | 3* | -11 | -9 | -30 | -0.5
Cc1ccc(-n2c(O)c(C=Nc3ccccc3N)c(=O)[nH]c2=O)cc1C | 0.81 | 0.37 | 55* | 46 | -25 | -0.0047
COP(=S)(OC)SCN1C(=O)c2ccccc2C1=O | -0.99 | 0.61 | -6 | -6 | -25 | 0.09
CN1CCN(C(=O)COc2ccc(-c3nc4ccccc4s3)cc2)CC1 | -0.18 | -0.21 | · | -71 | -24 | -4.4*
Cn1ncnc2c(=O)n(C)c(=O)nc1-2 | -0.042 | -0.28 | -98 | -96 | · | -6.5*
Cn1c(O)c(C=NCCN2CCN(C(=O)c3ccccc3)CC2)c(=O)n(C)c1=O | -0.14 | 0.38 | -9 | 14 | · | -7.4*
COC(=O)C1C2c3ccccc3OC1(C)N=c1s/c(=C/c3cn(C)nc3C)c(=O)n12 (stereo not drawn) | 0.85 | -1 | -13 | -5 | · | -4.2*
CCCCCCn1c(O)c(C=NC2CCN(Cc3ccccc3)CC2)c(=O)[nH]c1=O | -1.3 | -0.62 | -10 | 17 | · | -3*
Cc1ccc(-n2c(O)c(C=NCc3cccnc3)c(=O)[nH]c2=O)cc1C | -0.77 | 0.22 | 10 | 8 | -30 | -0.55
Cc1c2ccncc2c(C)c2c1[nH]c1ccccc12 | -0.42 | 35* | -29 | -76 | · | -0.18
Nc1c(C(=O)NCCN2CCOCC2)c2nc3ccccc3nc2n1Cc1ccco1 | -0.0024 | 6.7* | -16 | -7 | -2 | -0.37
CC1CN(C)C(C)(C)CC1(O)c1ccccc1 (stereo not drawn) | · | · | · | · | -371 | ·
NC12CN3CN(CN(C3)C1)C2 (tested in a mixture with another compound) | -0.9 | -0.19 | -6 | 10 | 23 | -0.22
CC1(C)C2([N+](=O)[O-])CNCC1([N+](=O)[O-])CNC2 | · | · | · | · | -13 | ·
Cn1c(O)c(C=NCCOc2ccc(Cl)cc2)c(=O)n(C)c1=O | 0.07 | -1.7 | 9 | -11 | · | 2.5
N=Cc1c(O)n(-c2cccc(Cl)c2)c(=O)[nH]c1=O | -0.74 | 2.5* | -10 | 6 | -72 | 0.75

Bioassay records as filed in PubChem BioAssay.
